In assay [1] the target is T1, Vitamin D3 receptor (Homo sapiens) (UniProt P11473).
T1 sequence (whole entry): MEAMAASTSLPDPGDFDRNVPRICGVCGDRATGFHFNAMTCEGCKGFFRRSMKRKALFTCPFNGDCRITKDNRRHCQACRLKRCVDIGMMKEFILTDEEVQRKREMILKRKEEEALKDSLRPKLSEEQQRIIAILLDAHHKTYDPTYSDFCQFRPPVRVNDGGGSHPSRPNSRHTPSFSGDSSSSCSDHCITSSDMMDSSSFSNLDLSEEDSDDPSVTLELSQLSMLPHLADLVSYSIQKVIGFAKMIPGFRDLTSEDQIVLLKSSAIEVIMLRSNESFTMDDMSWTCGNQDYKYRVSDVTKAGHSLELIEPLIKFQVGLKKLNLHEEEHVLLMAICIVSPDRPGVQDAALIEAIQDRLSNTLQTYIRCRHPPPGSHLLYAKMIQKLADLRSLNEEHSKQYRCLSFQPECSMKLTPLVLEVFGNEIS
As to the kind of experiment: Agonist activity at CMX-GAL4 tagged human VDR expressed in HEK293 cells assessed as increase in transcriptional activity by luciferase reporter gene assay. It is filed as cell-based. A digest of the protocol:
(§1)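 GAL4-hVDR ligand-binding fusion (CMX-GAL4 N-hVDR, 15 ng/well) cotransfected by calcium phosphate into HEK293 cells with TK-MH100x4-Luc reporter (50 ng) and β-galactosidase plasmid (10 ng). Cells grown in DMEM with 5% FBS, 37 °C, 5% CO2. Compound added 22 h post-transfection and cells harvested 16–20 h later. Luciferase normalized to β-galactosidase, means of triplicates. PC50 is the concentration giving 50% of the positive-control response.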
A general note: Reporter assays use an easily measured gene product as a stand-in for the process of interest.

The species entered for the next assay is Homo sapiens. As to the kind of experiment: Selectivity index, ratio of agonist PC50 for CMX-GAL4 tagged human VDR to antagonist IC50 for human androgen receptor. An outline of the steps: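 Ratio of VDR PC50 to AR IC50. VDR PC50 comes from the GAL4-hVDR luciferase assay in HEK293 cells (50% of positive-control activity). AR IC50 is inhibition of hAR/ARE-luciferase transcription in HEK293 cells under testosterone, both β-galactosidase-normalized, means of three experiments.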

The next assay has as its target T2, Androgen receptor (Homo sapiens, UniProt P10275).
T2 sequence (P10275 whole entry): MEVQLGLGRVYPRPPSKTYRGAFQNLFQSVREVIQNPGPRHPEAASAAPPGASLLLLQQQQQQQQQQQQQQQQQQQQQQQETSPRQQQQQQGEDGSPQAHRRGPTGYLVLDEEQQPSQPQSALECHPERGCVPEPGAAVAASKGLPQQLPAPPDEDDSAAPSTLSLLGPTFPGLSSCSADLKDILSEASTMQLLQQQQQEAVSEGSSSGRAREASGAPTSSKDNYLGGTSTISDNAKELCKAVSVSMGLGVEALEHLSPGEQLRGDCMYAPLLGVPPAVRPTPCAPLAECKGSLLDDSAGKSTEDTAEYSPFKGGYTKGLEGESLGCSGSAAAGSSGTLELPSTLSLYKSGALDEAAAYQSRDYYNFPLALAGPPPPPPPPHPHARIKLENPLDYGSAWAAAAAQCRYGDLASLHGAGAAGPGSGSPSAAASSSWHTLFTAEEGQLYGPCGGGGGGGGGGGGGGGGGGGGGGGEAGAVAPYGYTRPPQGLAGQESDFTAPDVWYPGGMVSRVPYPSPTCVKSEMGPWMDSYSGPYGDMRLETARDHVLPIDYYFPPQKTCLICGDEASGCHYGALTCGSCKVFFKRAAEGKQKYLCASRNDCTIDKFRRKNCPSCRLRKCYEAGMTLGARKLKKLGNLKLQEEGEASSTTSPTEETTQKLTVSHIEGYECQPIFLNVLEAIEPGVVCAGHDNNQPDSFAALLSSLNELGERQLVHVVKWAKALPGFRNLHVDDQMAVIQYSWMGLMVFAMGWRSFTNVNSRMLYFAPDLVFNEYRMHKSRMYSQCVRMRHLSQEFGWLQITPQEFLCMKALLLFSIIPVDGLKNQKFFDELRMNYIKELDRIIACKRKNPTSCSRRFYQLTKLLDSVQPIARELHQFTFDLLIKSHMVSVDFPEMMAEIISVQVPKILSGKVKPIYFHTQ
Kind of assay: Antagonist activity at human androgen receptor expressed in HEK293 cells assessed as inhibition of transcriptional activity by luciferase and beta-galactosidase reporter gene assay. It is filed as cell-based.

Assay [2] addresses T3, Androgen receptor (Homo sapiens) (UniProt P10275).
T3 sequence (whole entry): T2 sequence (P10275 whole entry)
Kind of assay: Agonist activity at human androgen receptor expressed in HEK293 cells assessed as increase in transcriptional activity in presence of 0.3 nM testosterone by luciferase and beta-galactosidase reporter gene assay. It is filed as cell-based. A digest of the protocol:
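HEK293 cells in DMEM with 5% FBS, calcium-phosphate cotransfected with pSG5-hAR (33 ng/well), ARE-tlc-Luc reporter (33 ng) and β-galactosidase plasmid (10 ng). Compounds added 22 h after transfection, with 0.3 nM testosterone present. Harvested about 16–20 h later. Luciferase read and normalized to β-galactosidase, means of triplicates.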

The target of assay [3] is Androgen receptor (Mus musculus) (UniProt P19091). As to the kind of experiment: Agonist activity at androgen receptor in androgen-dependent mouse SC3 cells assessed as stimulation of cell growth after 3 days. It counts as cell-based. The conditions noted are these: SC-3. An outline of the steps:
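Androgen-dependent mouse Shionogi carcinoma SC-3 cells grown 3 days at 37 °C, 5% CO2 in MEM-Alpha with 2% FBS plus test compound. Growth promotion scored by cell count.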

The target is the same in assay [4]. Kind of assay: Potency index, ratio of IC50 for hydroxyflutamide to IC50 for compound against androgen receptor in androgen-dependent mouse SC3 cells assessed as inhibition of testosterone-induced cell growth after 3 days. The conditions noted are these: SC-3. It is filed as cell-based. A digest of the protocol:
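SC-3 cells cultured 3 days at 37 °C, 5% CO2 in MEM-Alpha with 2% FBS and 10 nM testosterone, with or without compound. Cell number with testosterone alone set as 100%. IC50 is the concentration halving the testosterone-induced increase in cells, means of three experiments. Index is the reference antagonist IC50 divided by the compound IC50.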

A further assay has as its system LNCaP. As to the kind of experiment: Growth inhibition of human LNCAP cells.
In a further assay the test system is HL-60. As to the kind of experiment: Induction of monocytic cell differentiation in human HL60 cells.
A further assay concerns the target T4, Vitamin D3 receptor (Homo sapiens, UniProt P11473).
T4 sequence (P11473 whole entry): T1 sequence (whole entry)
As to the kind of experiment: Agonist activity at VDR (unknown origin) by reporter gene assay. A digest of the protocol: as §1

These results are taken from ChEMBL document CHEMBL2331115, “Development of silicon-containing bis-phenol derivatives as androgen receptor antagonists: selectivity switching by C/Si exchange” (Bioorg Med Chem, 2013).

Calls of active or inactive are those of the source. The rule behind the calls is not given here.

Chain of Androgen receptor (Mus musculus) (P19091 whole entry): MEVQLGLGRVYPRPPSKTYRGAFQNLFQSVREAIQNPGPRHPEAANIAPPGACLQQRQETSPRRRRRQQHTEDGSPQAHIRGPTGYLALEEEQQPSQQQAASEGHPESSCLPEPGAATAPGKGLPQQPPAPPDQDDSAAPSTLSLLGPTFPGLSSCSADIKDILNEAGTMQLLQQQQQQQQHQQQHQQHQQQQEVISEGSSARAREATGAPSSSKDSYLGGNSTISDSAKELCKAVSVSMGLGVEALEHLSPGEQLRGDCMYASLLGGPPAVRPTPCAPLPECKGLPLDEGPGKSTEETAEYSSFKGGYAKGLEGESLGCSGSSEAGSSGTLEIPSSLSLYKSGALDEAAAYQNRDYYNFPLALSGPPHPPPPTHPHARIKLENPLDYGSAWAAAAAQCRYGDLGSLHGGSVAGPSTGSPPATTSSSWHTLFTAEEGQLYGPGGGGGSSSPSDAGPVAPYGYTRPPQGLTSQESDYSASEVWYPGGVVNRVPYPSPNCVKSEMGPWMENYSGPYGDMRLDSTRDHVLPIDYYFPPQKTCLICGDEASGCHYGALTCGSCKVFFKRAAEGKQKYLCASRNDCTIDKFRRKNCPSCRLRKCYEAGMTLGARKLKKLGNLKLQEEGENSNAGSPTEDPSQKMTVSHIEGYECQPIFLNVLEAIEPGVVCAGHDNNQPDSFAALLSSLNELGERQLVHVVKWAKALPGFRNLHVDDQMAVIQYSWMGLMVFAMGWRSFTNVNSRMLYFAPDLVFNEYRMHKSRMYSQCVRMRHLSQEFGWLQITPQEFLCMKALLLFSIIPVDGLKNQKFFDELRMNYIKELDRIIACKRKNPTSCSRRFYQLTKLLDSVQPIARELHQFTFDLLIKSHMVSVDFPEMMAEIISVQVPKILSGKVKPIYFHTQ

Consider `CC[Si](CC)(c1ccc(OC[C@@H](O)CO)c(C)c1)c1ccc(OC[C@@H](O)C(C)(C)C)c(C)c1`, for which the PC50 in assay [1] worked out at 2.2 µM. In the assay filed under Homo sapiens, the Selectivity Index turned out to be 0.27. In addition, the IC50 on Androgen receptor came out at 8.3 µM.

Regarding `CC[Si](CC)(c1ccc(OCC(=O)C(C)(C)C)c(C)c1)c1ccc(OCC(=O)C(C)(C)C)c(C)c1`, the PC50 in assay [1] was > 30 µM. Also, in the assay filed under Homo sapiens, the Selectivity Index was > 4.8. For the same compound, the result in assay [2] was inactive. For the same compound, the IC50 on Androgen receptor came out at 6.2 µM.

Consider `CC[Si](CC)(c1ccc(OC[C@H](O)CO)c(C)c1)c1ccc(OC[C@H](O)C(C)(C)C)c(C)c1`, for which the PC50 in [1] stood at 2.1 µM. The Selectivity Index in the assay filed under Homo sapiens was determined as 0.31. In addition, on Androgen receptor, the IC50 came out at 6.7 µM.

For the compound `CC[Si](CC)(c1ccc(OC[C@H](O)CO)c(C)c1)c1ccc(OC[C@@H](O)C(C)(C)C)c(C)c1`, the PC50 in assay [1] is > 10 µM. Besides, the outcome in assay [3] was inactive. Further, the Selectivity Index in the assay listed under Homo sapiens was > 1.4. Besides, the Ratio IC50 in [4] came out at 20. Also, the IC50 at Androgen receptor was found to be 7.4 µM.

On to `CCC(CC)(c1ccc(OCC(O)CO)c(C)c1)c1ccc(OCC(O)C(C)(C)C)c(C)c1` (mixture of isomers) [LG-190178], for which the EC50 stood at 0.02 µM in the assay with LNCaP and 0.03 µM in the assay on HL-60. Moreover, the PC50 in [1] came to 0.14 µM. In assay [2], the outcome was inactive. For the same compound, the IC50 on Androgen receptor was > 10 µM.

Turning to `CC(C)(O)C(=O)Nc1ccc([N+](=O)[O-])c(C(F)(F)F)c1`, the PC50 entry in assay [1] was “inactive”.

Take `CC[Si](CC)(c1ccc(O)c(C)c1)c1ccc(OC[C@H](O)C(C)(C)C)c(C)c1`: the PC50 in [1] is 8.2 µM. Also, the IC50 on Androgen receptor was > 10 µM.

As to `CC[Si](CC)(c1ccc(OCC(=O)C(C)(C)C)c(C)c1)c1ccc(OCC2CO2)c(C)c1` (racemic), in assay [1], the PC50 amounted to 4.8 µM. The Selectivity Index in the assay filed under Homo sapiens worked out at 0.48. For the same compound, the outcome in [2] was inactive. On Androgen receptor, the IC50 is > 10 µM.

Regarding `CCC(CC)(c1ccc(OCC(=O)C(C)(C)C)c(C)c1)c1ccc(OCC2CO2)c(C)c1` (racemic), in assay [1], the PC50 turned out to be 0.68 µM. The Selectivity Index in the assay listed under Homo sapiens is < 0.068. Besides, the outcome in assay [2] was inactive. Besides, the IC50 on Androgen receptor is > 10 µM.

In the case of `CCC(CC)(c1ccc(OCC(=O)C(C)(C)C)c(C)c1)c1ccc(OCC(=O)C(C)(C)C)c(C)c1`, the EC50 in the assay on LNCaP was found to be 0.02 µM; in the assay on HL-60, 0.03 µM; on Vitamin D3 receptor, 0.04 µM. For the same compound, the PC50 in assay [1] came to 4.6 µM. For the same compound, in the assay filed under Homo sapiens, the Selectivity Index was < 0.46. Besides, the result in [2] was inactive. Also, on Androgen receptor, the IC50 is > 10 µM.

For the compound `CC[Si](CC)(c1ccc(NC[C@H](O)CO)c(C)c1)c1ccc(OCC(=O)C(C)(C)C)c(C)c1`, the PC50 in assay [1] is 2.5 µM. The IC50 at Androgen receptor is > 10 µM.

In the case of `CC[Si](CC)(c1ccc(OC[C@@H](O)CO)c(C)c1)c1ccc(OC[C@H](O)C(C)(C)C)c(C)c1` (mixture of isomers), the PC50 in [1] was found to be 0.81 µM. Moreover, the Selectivity Index in the assay listed under Homo sapiens came out at 0.14. The IC50 on Androgen receptor was determined as 5.8 µM.

For `CC[Si](CC)(c1ccc(NC[C@@H](O)CO)c(C)c1)c1ccc(OCC(=O)C(C)(C)C)c(C)c1`, in assay [1], the PC50 came out at 7 µM. For the same compound, the IC50 on Androgen receptor is > 10 µM.

On to `CC[Si](CC)(c1ccc(OCC(=O)C(C)(C)C)c(C)c1)c1ccc(OC[C@H](O)CO)c(C)c1`, for which the PC50 in [1] amounted to 3.7 µM. The outcome in [3] was inactive. In addition, the Selectivity Index in the assay listed under Homo sapiens was 0.93. Besides, at Androgen receptor, the IC50 stood at 4 µM.

With `CC[Si](CC)(c1ccc(OCC(=O)C(C)(C)C)c(C)c1)c1ccc(OC[C@@H](O)CO)c(C)c1`, in assay [1], the PC50 was 2 µM. For the same compound, the 50% inhibitory concentration (IC50) at Androgen receptor was > 10 µM.

As to `CC[Si](CC)(c1ccc(OCC(O)CO)c(C)c1)c1ccc(OCC(O)C(C)(C)C)c(C)c1` (mixture of isomers), the PC50 in assay [1] was 0.92 µM. Also, the Selectivity Index in the assay filed under Homo sapiens came to 0.14. For the same compound, the result in [2] was inactive. In addition, the IC50 on Androgen receptor was found to be 6.8 µM.

As usually defined, the IC50 is the point on the concentration scale where inhibition reaches its midpoint. For orientation: EC50 means the concentration at which the effect is half-maximal. A high value points to a need for much substance.
